{
  "source": "ChEMBL document CHEMBL5678806",
  "about": "“NMS-P937, an orally available, specific small-molecule polo-like kinase 1 inhibitor with antitumor activity in solid and hematologic malignancies” (Mol Cancer Ther, 2012)",
  "key": {"PC-3": {"test_system": "PC-3", "assay": "Antiproliferative activity against human PC-3 cells assessed as inhibition of cell growth incubated for 72 hrs by cell-titer glo assay", "format": "functional, cell-based", "conditions": "PC-3, 72 h", "procedure,_shortened": "(§1)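 Cells from ATCC or ECACC, kept in supplier-recommended medium with 1% penicillin-streptomycin at 37°C, 5% CO₂. Seeded at 10,000–30,000/cm² (adherent) or 100,000/mL (nonadherent) in medium with 10% fetal calf serum. Dosed after 24 h in duplicate with serial dilutions. Viable cells read by CellTiter-Glo 72 h later. IC50 from sigmoidal fit. At least two independent experiments.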"}, "[1]": {"target": "Calcium/calmodulin-dependent protein kinase type II subunit gamma (Homo sapiens) (UniProt Q13555)", "sequence (Q13555 whole entry, the tested form may be a part)": "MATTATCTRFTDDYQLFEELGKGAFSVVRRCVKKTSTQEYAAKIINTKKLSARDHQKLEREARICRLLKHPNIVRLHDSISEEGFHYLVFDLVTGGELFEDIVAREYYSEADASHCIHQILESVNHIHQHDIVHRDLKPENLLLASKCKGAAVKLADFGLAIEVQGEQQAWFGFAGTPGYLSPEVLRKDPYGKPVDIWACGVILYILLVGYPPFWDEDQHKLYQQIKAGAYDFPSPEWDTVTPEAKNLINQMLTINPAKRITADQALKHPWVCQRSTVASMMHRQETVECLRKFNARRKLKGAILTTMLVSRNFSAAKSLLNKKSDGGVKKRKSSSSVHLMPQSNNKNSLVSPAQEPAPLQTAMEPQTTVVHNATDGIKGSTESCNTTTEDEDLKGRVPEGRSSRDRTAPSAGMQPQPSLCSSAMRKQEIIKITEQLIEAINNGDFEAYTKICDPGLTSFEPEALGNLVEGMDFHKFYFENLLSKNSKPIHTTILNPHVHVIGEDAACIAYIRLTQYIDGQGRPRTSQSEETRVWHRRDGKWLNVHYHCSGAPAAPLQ", "assay": "Inhibition of N-terminal 6His-tagged recombinant human CaMKIIgamma (1 to 330 residues) expressed in baculovirus infected Sf21 cells assessed as residual activity at 0.1 uM relative to control"}, "[2]": {"assay": "Antiproliferative activity against human CL-11 cells assessed as inhibition of cell growth incubated for 72 hrs by cell-titer glo assay", "format": "functional, cell-based", "conditions": "CL-11, 72 h", "procedure,_shortened": "(§2)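 Cells seeded 10,000–30,000/cm² (adherent) or 100,000/mL (suspension) in medium with 10% fetal calf serum; after 24 h treated in duplicate with serial dilutions for 72 h. Viable cells read by CellTiter-Glo luminescence; IC50 from sigmoidal fit; at least two independent experiments.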"}, "[3]": {"target": "Homeodomain-interacting protein kinase 2 (Homo sapiens) (UniProt Q9H2X6)", "assay": "Inhibition of N-terminal His6-tagged recombinant human HIPK2 (165 to 564 residues) expressed in baculovirus infected Sf21 cells assessed as residual activity at 1 uM relative to control"}, "[4]": {"target": "Tyrosine-protein kinase Lyn (Mus musculus) (UniProt P25911)", "sequence (P25911 whole entry)": "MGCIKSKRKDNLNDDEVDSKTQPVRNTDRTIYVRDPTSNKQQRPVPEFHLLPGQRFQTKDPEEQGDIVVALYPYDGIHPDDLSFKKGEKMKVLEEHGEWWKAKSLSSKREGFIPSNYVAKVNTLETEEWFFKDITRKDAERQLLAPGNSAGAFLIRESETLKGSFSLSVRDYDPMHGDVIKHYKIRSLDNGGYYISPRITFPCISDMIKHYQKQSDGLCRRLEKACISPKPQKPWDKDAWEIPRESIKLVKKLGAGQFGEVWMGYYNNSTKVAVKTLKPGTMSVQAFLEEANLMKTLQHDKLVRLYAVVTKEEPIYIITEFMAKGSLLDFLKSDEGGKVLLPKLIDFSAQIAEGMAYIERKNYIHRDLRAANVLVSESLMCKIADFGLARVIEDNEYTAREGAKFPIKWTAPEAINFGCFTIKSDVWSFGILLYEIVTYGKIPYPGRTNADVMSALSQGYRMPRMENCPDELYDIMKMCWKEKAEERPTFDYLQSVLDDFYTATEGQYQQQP", "assay": "Inhibition of N-terminal his6-tagged recombinant full-length mouse Lyn expressed in baculovirus infected Sf21 cells assessed as residual activity at 1 uM relative to control"}, "PANC-1": {"test_system": "PANC-1", "assay": "Antiproliferative activity against human PANC-1 cells assessed as inhibition of cell growth incubated for 72 hrs by cell-titer glo assay", "format": "functional, cell-based", "conditions": "PANC-1, 72 h", "procedure,_shortened": "as §1"}, "Granta-519": {"test_system": "Granta-519", "assay": "Antiproliferative activity against human Granta-519 cells assessed as inhibition of cell growth incubated for 72 hrs by cell-titer glo assay", "format": "functional, cell-based", "conditions": "Granta-519, 72 h", "procedure,_shortened": "(§3)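 Cells seeded at 10,000–30,000/cm² (adherent) or 100,000/mL (nonadherent) in medium with 10% fetal calf serum; after 24 h, treated in duplicate with serial dilutions for 72 h. Viable cell number read by CellTiter-Glo luminescence; IC50 from sigmoidal fit; at least two independent experiments.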"}, "[5]": {"target": "Protein kinase C beta type (Homo sapiens, UniProt P05771)", "sequence (P05771 2-671 limits assumed)": "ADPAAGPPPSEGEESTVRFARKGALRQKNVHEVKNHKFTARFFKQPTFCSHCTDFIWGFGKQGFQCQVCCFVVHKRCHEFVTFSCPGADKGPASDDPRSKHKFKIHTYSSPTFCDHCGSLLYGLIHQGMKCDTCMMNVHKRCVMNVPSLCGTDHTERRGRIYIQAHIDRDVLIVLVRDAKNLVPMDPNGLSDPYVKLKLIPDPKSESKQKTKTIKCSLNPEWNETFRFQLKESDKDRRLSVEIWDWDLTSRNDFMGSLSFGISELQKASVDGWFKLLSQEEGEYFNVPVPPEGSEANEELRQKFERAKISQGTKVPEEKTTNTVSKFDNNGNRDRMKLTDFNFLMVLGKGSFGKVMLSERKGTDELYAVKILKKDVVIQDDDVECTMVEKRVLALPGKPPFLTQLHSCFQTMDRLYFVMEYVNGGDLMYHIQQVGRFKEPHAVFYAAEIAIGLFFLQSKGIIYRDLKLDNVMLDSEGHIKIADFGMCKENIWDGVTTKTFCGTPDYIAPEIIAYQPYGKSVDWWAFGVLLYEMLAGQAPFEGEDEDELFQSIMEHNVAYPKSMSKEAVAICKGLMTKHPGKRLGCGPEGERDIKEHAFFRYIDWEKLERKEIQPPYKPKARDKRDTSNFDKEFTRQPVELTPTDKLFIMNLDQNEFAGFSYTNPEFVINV", "assay": "Inhibition of N-terminal His6-tagged recombinant human PKCbetaI (2 to end) expressed in Sf21 cells assessed as residual activity at 0.1 uM relative to control"}, "LS180": {"test_system": "LS180", "assay": "Antiproliferative activity against human LS180 cells assessed as inhibition of cell growth incubated for 72 hrs by cell-titer glo assay", "format": "functional, cell-based", "conditions": "LS180, 72 h", "procedure,_shortened": "as §3"}, "U2OS": {"test_system": "U2OS", "assay": "Antiproliferative activity against human U2OS cells assessed as inhibition of cell growth incubated for 72 hrs by cell-titer glo assay", "format": "functional, cell-based"}, "NHDF": {"test_system": "NHDF", "assay": "Induction of mitosis in human NHDF cells at 0.0001 to 100 uM incubated for >= 24 hrs followed by compound washout by cell titer glow assay", "format": "toxicity, cell-based", "conditions": "dose 0.0001-100 µM"}, "[6]": {"assay": "Half-life in nu/nu mouse at 10 mg/kg, po by LC-MS analysis", "format": "ADME, organism-based", "conditions": "in vivo"}, "[7]": {"target": "Ephrin type-B receptor 1 (Homo sapiens) (UniProt P54762)", "assay": "Inhibition of N-terminal 6His-tagged recombinant human EphB1 (564 to end residues) expressed in baculovirus infected Sf21 cells assessed as residual activity at 0.1 uM relative to control"}, "[8]": {"target": "Mitotic checkpoint serine/threonine-protein kinase BUB1 (Homo sapiens, UniProt O43683)", "assay": "Inhibition of BUB1 (unknown origin) in presence of [gamma-33P]ATP"}, "[9]": {"target": "Tyrosine-protein kinase SYK (Homo sapiens, UniProt P43405)", "assay": "Inhibition of N-terminal His6-tagged recombinant full-length human Syk expressed in baculovirus infected Sf21 cells assessed as residual activity at 1 uM relative to control"}, "KM12": {"test_system": "KM12", "assay": "Antiproliferative activity against human KM12 cells assessed as inhibition of cell growth incubated for 72 hrs by cell-titer glo assay", "format": "functional, cell-based", "conditions": "KM12, 72 h", "procedure,_shortened": "as §3"}, "[10]": {"target": "CDC7/DBF4 (Cell division cycle 7-related protein kinase/Activator of S phase kinase) (Homo sapiens, UniProt O00311)", "assay": "Inhibition of CDC7/DBF4 (unknown origin) in presence of [gamma-33P]ATP", "format": "protein-complex assay"}, "[11]": {"assay": "Half-life in male cynomolgus monkey at 5 mg/kg, iv by LC-MS analysis", "format": "ADME, organism-based, Macaca fascicularis", "conditions": "in vivo"}, "[12]": {"target": "Inhibitor of nuclear factor kappa-B kinase subunit beta (Homo sapiens, UniProt O14920)", "sequence (O14920 whole entry)": "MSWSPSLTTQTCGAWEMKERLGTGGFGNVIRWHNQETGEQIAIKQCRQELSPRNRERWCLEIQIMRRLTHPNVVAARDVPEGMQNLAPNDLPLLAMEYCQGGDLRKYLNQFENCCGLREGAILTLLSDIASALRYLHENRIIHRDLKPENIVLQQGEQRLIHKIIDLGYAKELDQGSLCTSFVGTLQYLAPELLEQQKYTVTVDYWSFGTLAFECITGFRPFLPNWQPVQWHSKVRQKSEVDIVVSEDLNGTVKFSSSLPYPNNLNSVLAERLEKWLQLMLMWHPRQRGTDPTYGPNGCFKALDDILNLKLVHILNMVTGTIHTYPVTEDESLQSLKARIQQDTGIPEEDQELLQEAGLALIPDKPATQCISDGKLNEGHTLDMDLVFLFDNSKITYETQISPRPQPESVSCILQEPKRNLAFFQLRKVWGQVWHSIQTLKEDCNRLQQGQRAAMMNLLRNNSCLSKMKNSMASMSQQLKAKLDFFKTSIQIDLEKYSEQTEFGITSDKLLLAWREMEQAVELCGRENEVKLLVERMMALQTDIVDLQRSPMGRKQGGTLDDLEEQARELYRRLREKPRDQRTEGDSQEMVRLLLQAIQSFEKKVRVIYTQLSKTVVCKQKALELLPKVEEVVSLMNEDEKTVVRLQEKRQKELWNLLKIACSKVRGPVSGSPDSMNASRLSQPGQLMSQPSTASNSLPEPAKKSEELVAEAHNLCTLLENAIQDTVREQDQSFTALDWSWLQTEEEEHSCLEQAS", "assay": "Inhibition of IKK2 (unknown origin) in presence of [gamma-33P]ATP"}, "[13]": {"target": "Mitogen-activated protein kinase 11 (Homo sapiens) (UniProt Q15759)", "sequence (Q15759 whole entry, the tested form may be a part)": "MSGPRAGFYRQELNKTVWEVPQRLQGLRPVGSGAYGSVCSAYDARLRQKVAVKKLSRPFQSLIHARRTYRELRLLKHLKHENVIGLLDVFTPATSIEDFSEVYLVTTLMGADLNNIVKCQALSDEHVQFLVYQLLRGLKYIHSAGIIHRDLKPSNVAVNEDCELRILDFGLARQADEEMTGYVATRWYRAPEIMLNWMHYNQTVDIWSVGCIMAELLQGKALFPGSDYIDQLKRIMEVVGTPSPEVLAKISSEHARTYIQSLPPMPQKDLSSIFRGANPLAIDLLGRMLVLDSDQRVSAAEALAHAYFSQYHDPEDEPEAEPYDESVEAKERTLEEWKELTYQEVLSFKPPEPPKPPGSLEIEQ", "assay": "Inhibition of N-terminal GST fusion protein corresponding to full-length human SAPK2b expressed in E. coli assessed as residual activity at 1 uM relative to control"}, "SK-LU-1": {"test_system": "SK-LU-1", "assay": "Antiproliferative activity against human SK-LU-1 cells assessed as inhibition of cell growth incubated for 72 hrs by cell-titer glo assay", "format": "functional, cell-based", "conditions": "SK-LU-1, 72 h"}, "Activated CDC42 kinase 1": {"target": "Activated CDC42 kinase 1 (Homo sapiens, UniProt Q07912)", "sequence (Q07912 whole entry, looked up, the tested form may be a part)": "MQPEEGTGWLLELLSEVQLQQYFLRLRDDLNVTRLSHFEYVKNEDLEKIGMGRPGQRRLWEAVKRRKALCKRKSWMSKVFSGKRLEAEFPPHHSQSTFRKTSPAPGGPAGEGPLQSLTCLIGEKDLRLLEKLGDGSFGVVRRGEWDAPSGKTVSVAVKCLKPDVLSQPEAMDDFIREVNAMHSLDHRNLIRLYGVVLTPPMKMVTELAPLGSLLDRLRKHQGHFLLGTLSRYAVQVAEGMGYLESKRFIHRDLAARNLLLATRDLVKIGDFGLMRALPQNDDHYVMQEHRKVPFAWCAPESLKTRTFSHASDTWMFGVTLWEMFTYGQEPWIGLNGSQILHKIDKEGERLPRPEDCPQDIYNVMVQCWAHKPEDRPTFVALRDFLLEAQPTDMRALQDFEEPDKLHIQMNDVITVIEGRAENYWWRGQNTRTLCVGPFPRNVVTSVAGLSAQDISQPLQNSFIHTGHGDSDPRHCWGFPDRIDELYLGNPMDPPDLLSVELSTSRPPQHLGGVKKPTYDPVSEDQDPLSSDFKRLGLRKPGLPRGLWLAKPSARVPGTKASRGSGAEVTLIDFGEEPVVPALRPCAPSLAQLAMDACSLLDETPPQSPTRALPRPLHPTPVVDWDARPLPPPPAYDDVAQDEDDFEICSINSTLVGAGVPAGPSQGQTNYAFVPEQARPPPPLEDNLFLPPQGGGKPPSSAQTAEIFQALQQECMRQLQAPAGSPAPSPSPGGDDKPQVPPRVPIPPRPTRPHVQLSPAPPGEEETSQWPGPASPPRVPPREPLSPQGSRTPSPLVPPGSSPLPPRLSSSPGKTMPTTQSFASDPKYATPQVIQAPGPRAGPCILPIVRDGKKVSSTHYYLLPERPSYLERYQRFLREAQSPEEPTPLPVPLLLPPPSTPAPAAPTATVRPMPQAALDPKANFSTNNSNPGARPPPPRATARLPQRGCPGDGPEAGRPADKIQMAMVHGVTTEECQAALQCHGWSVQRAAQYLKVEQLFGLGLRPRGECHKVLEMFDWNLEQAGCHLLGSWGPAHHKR", "assay": "Inhibition of N-terminal GST-tagged recombinant human ACK1 (1 to 389 residues) expressed in baculovirus infected Sf21 cells assessed as residual activity at 1 uM relative to control"}, "HCT-116": {"test_system": "HCT-116", "assay": "Antitumor activity against human HCT-116 cells xenografted in nu/nu mouse assessed as tumor growth inhibition at 60 mg/kg administered for 10 days relative to control", "format": "functional", "conditions": "HCT-116, 240 h, time 10 day, read-out: TGI"}, "[14]": {"assay": "Antiproliferative activity against human GM13705 cells assessed as inhibition of cell growth incubated for 72 hrs by cell-titer glo assay", "format": "functional, cell-based", "conditions": "GM13705, 72 h", "procedure,_shortened": "as §3"}, "SW-620": {"test_system": "SW-620", "assay": "Antiproliferative activity against human SW620 cells assessed as inhibition of cell growth incubated for 72 hrs by cell-titer glo assay", "format": "functional, cell-based", "conditions": "SW-620, 72 h"}, "[15]": {"test_system": "Platelet-derived growth factor receptor alpha (Homo sapiens), P16234 [D842V]", "sequence (P16234 whole entry D842V)": "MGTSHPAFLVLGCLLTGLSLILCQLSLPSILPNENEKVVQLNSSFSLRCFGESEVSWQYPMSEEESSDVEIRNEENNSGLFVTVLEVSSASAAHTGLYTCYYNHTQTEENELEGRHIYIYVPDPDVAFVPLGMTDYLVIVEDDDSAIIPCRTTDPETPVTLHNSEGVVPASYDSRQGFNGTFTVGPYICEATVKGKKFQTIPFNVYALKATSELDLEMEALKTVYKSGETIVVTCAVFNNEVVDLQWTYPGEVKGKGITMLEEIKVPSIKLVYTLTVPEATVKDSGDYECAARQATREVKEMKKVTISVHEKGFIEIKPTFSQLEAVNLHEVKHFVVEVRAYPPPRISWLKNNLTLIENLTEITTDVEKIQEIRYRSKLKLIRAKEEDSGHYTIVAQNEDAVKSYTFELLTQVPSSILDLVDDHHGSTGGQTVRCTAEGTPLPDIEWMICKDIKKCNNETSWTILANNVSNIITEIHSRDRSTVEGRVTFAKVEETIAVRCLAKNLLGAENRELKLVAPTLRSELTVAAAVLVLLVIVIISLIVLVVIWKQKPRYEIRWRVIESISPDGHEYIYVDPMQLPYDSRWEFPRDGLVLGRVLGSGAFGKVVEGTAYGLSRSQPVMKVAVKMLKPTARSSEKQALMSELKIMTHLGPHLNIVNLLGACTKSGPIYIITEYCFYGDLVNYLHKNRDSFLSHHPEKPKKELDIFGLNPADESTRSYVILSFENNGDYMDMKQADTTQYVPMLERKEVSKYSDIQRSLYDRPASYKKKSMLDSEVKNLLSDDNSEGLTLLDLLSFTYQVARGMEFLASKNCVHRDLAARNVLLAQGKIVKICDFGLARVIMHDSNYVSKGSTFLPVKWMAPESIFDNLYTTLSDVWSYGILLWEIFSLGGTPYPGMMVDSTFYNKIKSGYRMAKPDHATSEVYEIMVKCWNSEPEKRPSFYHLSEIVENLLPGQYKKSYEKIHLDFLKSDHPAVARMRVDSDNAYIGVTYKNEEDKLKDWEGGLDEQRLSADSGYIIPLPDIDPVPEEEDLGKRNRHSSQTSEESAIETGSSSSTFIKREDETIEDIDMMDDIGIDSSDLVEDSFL", "assay": "Inhibition of N-terminal His6-tagged recombinant human PDGFRalpha (550 to end residues) D842V mutant expressed in baculovirus infected Sf21 cells assessed as residual activity at 0.1 uM relative to control"}, "NCI-H838": {"test_system": "NCI-H838", "assay": "Antiproliferative activity against human NCI-H838 cells assessed as inhibition of cell growth incubated for 72 hrs by cell-titer glo assay", "format": "functional, cell-based", "conditions": "NCI-H838, 72 h", "procedure,_shortened": "as §1"}, "A-375": {"test_system": "A-375", "assay": "Antiproliferative activity against human A-375 cells assessed as inhibition of cell growth incubated for 72 hrs by cell-titer glo assay", "format": "functional, cell-based", "conditions": "A-375, 72 h", "procedure,_shortened": "as §2"}, "NCI-H1993": {"test_system": "NCI-H1993", "assay": "Antiproliferative activity against human NCI-H1993 cells assessed as inhibition of cell growth incubated for 72 hrs by cell-titer glo assay", "format": "functional, cell-based", "conditions": "NCI-H1993, 72 h", "procedure,_shortened": "as §1"}},
  "data": [
    {"smiles": "CN1CCN(c2ccc(OC(F)(F)F)c(Nc3ncc4c(n3)-c3c(c(C(N)=O)nn3CCO)CC4)c2)CC1", "note": "[ONVANSERTIB]", "values": [
      {"measurement": "IC50", "setting": "PC-3", "result": 152, "unit": "nM"},
      {"measurement": "Activity", "setting": "[1]", "result": 123, "unit": "%"},
      {"measurement": "IC50", "setting": "[2]", "result": 139, "unit": "nM"},
      {"measurement": "Activity", "setting": "[3]", "result": 96, "unit": "%"},
      {"measurement": "Activity", "setting": "[4]", "result": 129, "unit": "%"},
      {"measurement": "IC50", "setting": "PANC-1", "result": 184, "unit": "nM"},
      {"measurement": "IC50", "setting": "Granta-519", "result": 29, "unit": "nM"},
      {"measurement": "Activity", "setting": "[5]", "result": 85, "unit": "%"},
      {"measurement": "IC50", "setting": "LS180", "result": 192, "unit": "nM"},
      {"measurement": "IC50", "setting": "U2OS", "result": 285, "unit": "nM"},
      {"measurement": "Activity", "setting": "NHDF", "result": "Toxic"},
      {"measurement": "half-life", "setting": "[6]", "result": 1.6, "unit": "h"},
      {"measurement": "Activity", "setting": "[7]", "result": 69, "unit": "%"},
      {"measurement": "IC50", "setting": "[8]", "result": "> 10000", "unit": "nM"},
      {"measurement": "Activity", "setting": "[9]", "result": 89, "unit": "%"},
      {"measurement": "IC50", "setting": "KM12", "result": 277, "unit": "nM"},
      {"measurement": "IC50", "setting": "[10]", "result": "> 10000", "unit": "nM"},
      {"measurement": "half-life", "setting": "[11]", "result": 5, "unit": "h"},
      {"measurement": "IC50", "setting": "[12]", "result": "> 10000", "unit": "nM"},
      {"measurement": "Activity", "setting": "[13]", "result": 146, "unit": "%"},
      {"measurement": "IC50", "setting": "SK-LU-1", "result": 443, "unit": "nM"},
      {"measurement": "Activity", "setting": "Activated CDC42 kinase 1", "result": 89, "unit": "%"},
      {"measurement": "inhibition in vivo at 60 mg/kg", "setting": "HCT-116", "result": 89, "unit": "%"},
      {"measurement": "IC50", "setting": "[14]", "result": 162, "unit": "nM"},
      {"measurement": "IC50", "setting": "SW-620", "result": 37, "unit": "nM"},
      {"measurement": "Activity", "setting": "[15]", "result": 122, "unit": "%"},
      {"measurement": "IC50", "setting": "NCI-H838", "result": 119, "unit": "nM"},
      {"measurement": "IC50", "setting": "A-375", "result": 40, "unit": "nM"},
      {"measurement": "IC50", "setting": "NCI-H1993", "result": 287, "unit": "nM"}
    ]}
  ]
}
